Columns and labels:
[1] = Tested for the inhibition of reversibility of hog gastric H+/K+-ATPase at 0.05 uM (200-fold dilution after pre-incubation); type: functional, Sus scrofa, Stomach; parameters: scale not given: the % may be the effect or the level left
[2] = species: Rattus norvegicus; experiment: Tested for the inhibition of bone resorption by measuring number of pits/slice at 10 e -8 M (sd 4.87); type: functional
Procedure, shortened: (§1)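 Osteoclasts mechanically disaggregated from neonatal rat long bones into Hepes-buffered medium 199, settled 30 s, allowed to attach to bone slices (2.5 mm²) for 15 min at 37 °C, washed, then cultured overnight in 10% newborn calf serum in Hanks-buffered MEM with or without drug. Cells removed with 10% NaOCl, slices gold-coated, entire surface scanned by SEM for pit number, pit size and resorbed plan area. Student's t-test.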

[3] = species: Rattus norvegicus; experiment: Tested for the inhibition of bone resorption by measuring mean pit size at 10 e -6 M (sd 963); type: functional; procedure, shortened: as §1
[4] = species: Rattus norvegicus; experiment: Tested for the inhibition of bone resorption by measuring mean total resorption at 10 e -5 M (sd 2675); type: functional; procedure, shortened: as §1
[5] = species: Rattus norvegicus; experiment: Tested for the inhibition of bone resorption by measuring number of pits/slice at 10 e -6 M (sd 3.87); type: functional; procedure, shortened: as §1
[6] = Tested for the inhibition of reversibility of hog gastric H+/K+-ATPase at 10 uM; type: functional, Sus scrofa, Stomach; parameters: scale not given: the % may be the effect or the level left
[7] = species: Rattus norvegicus; experiment: Tested for inhibition of bone resorption by osteoclasts in a bone slice assay in rats at 10 e -7 M; type: functional; procedure, shortened: as §1
[8] = species: Rattus norvegicus; experiment: Tested for the inhibition of bone resorption in neonatal rat long bones by measuring mean total resorption at 10 e -6 M (sd 4446); type: functional; procedure, shortened: as §1
[9] = Tested for reversible inhibition against gastric H+/K+-ATPase isolated from porcine gastric microsomes; value ranges from […]; type: functional, Sus scrofa, Stomach
[10] = species: Rattus norvegicus; experiment: Tested for the inhibition of bone resorption by measuring mean pit size at 10 e -5 M (sd 1012); type: functional; procedure, shortened: as §1
[11] = species: Rattus norvegicus; experiment: Tested for the inhibition of bone resorption in neonatal rat long bones by measuring mean total resorption at 10 e -7 M (sd 4081); type: functional; procedure, shortened: as §1
[12] = species: Rattus norvegicus; experiment: Tested for the inhibition of bone resorption in neonatal rat long bones by measuring mean pit size at 10 e -8 M (sd 1498); type: functional; procedure, shortened: as §1
[13] = species: Rattus norvegicus; experiment: Tested for the inhibition of bone resorption by measuring number of pits/slice at 10 e -5 M (sd 2.74); type: functional; procedure, shortened: as §1
[14] = species: Rattus norvegicus; experiment: Tested for the inhibition of bone resorption by measuring number of pits/slice at 10 e -7 M (sd 3.53); type: functional; procedure, shortened: as §1
[15] = species: Rattus norvegicus; experiment: Tested for the inhibition of bone resorption in neonatal rat long bones by measuring mean total resorption at 10 e -8 M (sd 7210); type: functional; procedure, shortened: as §1
[16] = species: Rattus norvegicus; experiment: Tested for the inhibition of bone resorption by measuring mean total resorption at 10 e -5 M (sd 1111); type: functional; procedure, shortened: as §1
[17] = Tested for the inhibition of reversibility of hog gastric H+/K+-ATPase at 2 uM; type: functional, Sus scrofa, Stomach; parameters: scale not given: the % may be the effect or the level left
[18] = species: Rattus norvegicus; experiment: Tested for the inhibition of bone resorption by measuring number of pits/slice at 10 e -6 M (sd 3.46); type: functional; procedure, shortened: as §1
[19] = species: Rattus norvegicus; experiment: Tested for the inhibition of bone resorption by measuring number of pits/slice at 10 e -5 M (sd 1.88); type: functional; procedure, shortened: as §1
[20] = species: Rattus norvegicus; experiment: Tested for the inhibition of bone resorption by measuring mean total resorption at 10 e -6 M (sd 3349); type: functional; procedure, shortened: as §1
[21] = Tested for reversible inhibition against gastric H+/K+-ATPase isolated from porcine gastric microsomes; value ranges from 3-10 uM; type: functional, Sus scrofa, Stomach
[22] = species: Rattus norvegicus; experiment: Tested for the inhibition of bone resorption by measuring mean pit size at 10 e -5 M (sd 562); type: functional; procedure, shortened: as §1
[23] = species: Rattus norvegicus; experiment: Tested for the inhibition of bone resorption by measuring mean total resorption at 10 e -7 M (sd 4088); type: functional; procedure, shortened: as §1
[24] = species: Rattus norvegicus; experiment: Tested for the inhibition of bone resorption by measuring mean pit size at 10 e -8 M (sd 1092); type: functional; procedure, shortened: as §1
[25] = species: Rattus norvegicus; experiment: Tested for the inhibition of bone resorption by measuring number of pits/slice at 10 e -7 M (sd 3.94); type: functional; procedure, shortened: as §1
[26] = species: Rattus norvegicus; experiment: Tested for the inhibition of bone resorption by measuring mean pit size at 10 e -7 M (sd 1032); type: functional; procedure, shortened: as §1
[27] = Tested for the inhibition of reversibility of hog gastric H+/K+-ATPase at 0.01 uM (200-fold dilution after pre-incubation); type: functional, Sus scrofa, Stomach; parameters: scale not given: the % may be the effect or the level left
[28] = species: Rattus norvegicus; experiment: Tested for the inhibition of bone resorption by measuring mean pit size at 10 e -6 M (sd 814); type: functional; procedure, shortened: as §1
[29] = species: Rattus norvegicus; experiment: Tested for the inhibition of bone resorption by measuring mean total resorption at 10 e -8 M (sd 5079); type: functional; procedure, shortened: as §1
[30] = species: Rattus norvegicus; experiment: Tested for inhibition of bone resorption by osteoclasts in a bone slice assay in rats at 10 e -5 M; type: functional; procedure, shortened: as §1
[31] = species: Rattus norvegicus; experiment: Tested for the inhibition of bone resorption by measuring number of pits/slice at 10 e -8 M (sd 5.51); type: functional; procedure, shortened: as §1

## CCOC(=O)CCC(=O)c1cnc2c(OC)cccc2c1Nc1ccccc1C
[1]
  Activity: 100%
[2]
  No. of pits/slice: 5.89
[3]
  Mean pit size: 1190 µm²
[4]
  Mean total resorption: 2040 um2
[5]
  No. of pits/slice: 3.39
[6]
  Activity: 60%
[7]
  IC50: 2 µM
[8]
  Mean total resorption: 4040 um2
[9]
  IC50: 10 µM
[10]
  Mean pit size: 948 µm²
[11]
  Mean total resorption: 4790 um2
[12]
  Mean pit size: 1450 µm²
[13]
  No. of pits/slice: 2.22
[14]
  No. of pits/slice: 4.67
[15]
  Mean total resorption: 8400 um2

## CCOC(=O)c1cnc2c(OC)cccc2c1Nc1ccccc1C
[16]
  Mean total resorption: 1270 um2
[17]
  Activity: 66%
[18]
  No. of pits/slice: 9.17
[19]
  No. of pits/slice: 2.67
[20]
  Mean total resorption: 7300 um2
[21]
  IC50: 3 µM
[22]
  Mean pit size: 477 µm²
[23]
  Mean total resorption: 9060 um2
[24]
  Mean pit size: 926 µm²
[25]
  No. of pits/slice: 9.5
[26]
  Mean pit size: 919 µm²
[27]
  Activity: 90%
[28]
  Mean pit size: 798 µm²
[29]
  Mean total resorption: 8740 um2
[30]
  IC50: 4 µM
[31]
  No. of pits/slice: 9.83

— ChEMBL document CHEMBL1126807, “Inhibition of bone resorption by H+/K(+)-ATPase inhibitors” (J Med Chem, 1993)
